Results published in ChEMBL document CHEMBL5696444 (Nat Commun, 2017).
The source made the active and inactive calls. No cut-off for these calls is given here.

Columns and labels:
[1] = test system: HCT-116; assay: Induction of apoptosis in human HCT-116 cells assessed as late apoptosis at 1 uM incubated for > 6 hrs by annexin V/PI staining based analysis (Rvb=6.12%); type: functional
[2] = test system: HCT-116; assay: Induction of apoptosis in human HCT-116 cells assessed as early apoptosis at 5 uM incubated for > 6 hrs by annexin V/PI staining based analysis (Rvb=3.29%); type: functional
[3] = test system: HCT-116; assay: Induction of apoptosis in human HCT-116 cells assessed as viable cells at 10 uM incubated for > 6 hrs by annexin V/PI staining based analysis (Rvb=90.04%); type: functional; details: read-out: Activity
[4] = test system: HCT-116; assay: Induction of apoptosis in human HCT-116 cells assessed as early apoptosis at 10 uM incubated for > 6 hrs by annexin V/PI staining based analysis (Rvb=3.29%); type: functional
[5] = biological target: Dual specificity tyrosine-phosphorylation-regulated kinase 3 (Homo sapiens) (UniProt O43781); assay: Inhibition of DYRK3 (unknown origin) at 123 nM in the presence of ATP by Kinome scan method relative to control; details: time > 6.0 hrs
[6] = biological target: AMP-activated protein kinase (AMPK) alpha-1/beta-1/gamma-1 (Homo sapiens) (UniProt P54619+Q9Y478+Q13131); assay: Inhibition of AMPK A1/B1/G1 (unknown origin) at 1000 nM in the presence of ATP by Kinome scan method relative to control; type: protein-complex assay
[7] = biological target: Aurora kinase B (Homo sapiens) (UniProt Q96GD4); assay: Inhibition of AURKB (unknown origin) at 1000 nM in the presence of ATP by Kinome scan method relative to control
[8] = biological target: Cyclin-dependent kinase 5/CDK5 activator 1 (Homo sapiens) (UniProt Q00535+Q15078); assay: Inhibition of CDK5/p35 (unknown origin) at 1000 nM in the presence of ATP by Kinome scan method relative to control; type: protein-complex assay
[9] = biological target: Ephrin type-A receptor 1 (Homo sapiens) (UniProt P21709); assay: Inhibition of EPHA1 (unknown origin) at 1000 nM in the presence of ATP by Kinome scan method relative to control
[10] = biological target: Ephrin type-B receptor 1 (Homo sapiens) (UniProt P54762); assay: Inhibition of EPHB1 (unknown origin) at 1000 nM in the presence of ATP by Kinome scan method relative to control
[11] = biological target: Fibroblast growth factor receptor 1 (Homo sapiens) (UniProt P11362); assay: Inhibition of FGFR1 (unknown origin) at 1000 nM in the presence of ATP by Kinome scan method relative to control
[12] = biological target: Fibroblast growth factor receptor 1 (Homo sapiens) (UniProt P11362); assay: Inhibition of FGFR1 (unknown origin) at 100 nM in the presence of ATP by Kinome scan method relative to control
[13] = biological target: Serine/threonine-protein kinase mTOR (Homo sapiens) (UniProt P42345); assay: Inhibition of FRAP1 (unknown origin) at 1000 nM in the presence of ATP by Kinome scan method relative to control
[14] = biological target: Homeodomain-interacting protein kinase 2 (Homo sapiens) (UniProt Q9H2X6); assay: Inhibition of HIPK2 (unknown origin) at 100 nM in the presence of ATP by Kinome scan method relative to control
[15] = biological target: Mast/stem cell growth factor receptor Kit (Homo sapiens) (UniProt P10721); assay: Inhibition of KIT (unknown origin) at 1000 nM in the presence of ATP by Kinome scan method relative to control
[16] = biological target: Mitogen-activated protein kinase 9 (Homo sapiens) (UniProt P45984); assay: Inhibition of MAPK9 (unknown origin) at 100 nM in the presence of ATP by Kinome scan method relative to control
[17] = biological target: Hepatocyte growth factor receptor (Homo sapiens) (UniProt P08581); assay: Inhibition of MET (unknown origin) at 1000 nM in the presence of ATP by Kinome scan method relative to control
[18] = biological target: cAMP-dependent protein kinase catalytic subunit alpha (Homo sapiens) (UniProt P17612); assay: Inhibition of PRKACA (unknown origin) at 100 nM in the presence of ATP by Kinome scan method relative to control
[19] = biological target: Focal adhesion kinase 1 (Homo sapiens) (UniProt Q05397); assay: Inhibition of PTK2 (unknown origin) at 100 nM in the presence of ATP by Kinome scan method relative to control
[20] = biological target: Proto-oncogene tyrosine-protein kinase Src (Homo sapiens) (UniProt P12931); assay: Inhibition of SRC (unknown origin) at 1000 nM in the presence of ATP by Kinome scan method relative to control
[21] = biological target: Dual specificity protein kinase CLK1 (Homo sapiens) (UniProt P49759); assay: Inhibition of CLK (unknown origin) in human MDA-MB-468 cells assessed as SRSF1 phosphorylation level incubated for 3 hrs by immunoblot analysis; type: cell-based
[22] = biological target: Dual specificity protein kinase CLK1 (Homo sapiens) (UniProt P49759); assay: Inhibition of CLK (unknown origin) in human MDA-MB-468 cells assessed as SRSF6 phosphorylation level incubated for 3 hrs by immunoblot analysis; type: cell-based
[23] = biological target: Dual specificity protein kinase CLK2 (Homo sapiens, UniProt P49760); assay: Inhibition of N-terminal FLAG-tagged CLK2 in human HCT-116 cells assessed as increase in CLK2 protein level at 0.5 to 0.1 uM incubated for 6 hrs by immunoblot analysis; type: cell-based; details: dose 0.5-0.1 µM
[24] = test system: HCT-116; assay: Induction of cell cycle arrest in human HCT-116 cells assessed as sub G0/G1 phase at 0.5 uM incubated for 6 hrs by flow cytometry analysis (Rvb=1.6%); type: functional
[25] = test system: HCT-116; assay: Induction of cell cycle arrest in human HCT-116 cells assessed as S phase at 5 uM incubated for 6 hrs by flow cytometry analysis (Rvb=39.3%); type: functional
[26] = test system: HCT-116; assay: Induction of cell cycle arrest in human HCT-116 cells assessed as G2/M phase at 0.1 uM incubated for 24 hrs by flow cytometry analysis (Rvb=17.9%); type: functional
[27] = test system: HCT-116; assay: Induction of cell cycle arrest in human HCT-116 cells assessed as S phase at 0.5 uM incubated for 24 hrs by flow cytometry analysis (Rvb=46.4%); type: functional
[28] = test system: HCT-116; assay: Induction of cell cycle arrest in human HCT-116 cells assessed as sub G0/G1 phase at 1 uM incubated for 24 hrs by flow cytometry analysis (Rvb=2.5%); type: functional
[29] = Stability of compound in tissue culture medium assessed as remaining parent compound at 5.44 uM incubated for 6 hrs; type: physicochemical; details: read-out: Stability
[30] = biological target: Dual specificity protein kinase CLK1 (Homo sapiens) (UniProt P49759); assay: Inhibition of CLK (unknown origin) in human HCT-116 cells assessed as induction in alternative splicing effect in MRPS10-GUCA1B level incubated for 6 hrs by RT-PCR analysis; type: cell-based; details: dose 0.2-5 µM
Outline: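 Cells exposed to graded T3 concentrations for 6 h (chosen to avoid cytotoxicity), with a DMSO vehicle control. Total RNA was reverse-transcribed with oligo-dT primers. Targeted splice or conjoined-gene products were quantified by real-time qPCR or by targeted next-generation sequencing. Conjoined-gene isoform expression was normalized to a sequenced housekeeping gene.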

[31] = biological target: Dual specificity tyrosine-phosphorylation-regulated kinase 1A (Homo sapiens, UniProt Q13627); assay: Inhibition of DYRK1A (unknown origin) using ULight-MBP peptide as substrate incubated for 10 mins in presence of ATP incubated for 45 mins by LANCE Ultra kinase assay

Sequence of Dual specificity protein kinase CLK1 (Homo sapiens) (P49759 whole entry, looked up, canonical isoform): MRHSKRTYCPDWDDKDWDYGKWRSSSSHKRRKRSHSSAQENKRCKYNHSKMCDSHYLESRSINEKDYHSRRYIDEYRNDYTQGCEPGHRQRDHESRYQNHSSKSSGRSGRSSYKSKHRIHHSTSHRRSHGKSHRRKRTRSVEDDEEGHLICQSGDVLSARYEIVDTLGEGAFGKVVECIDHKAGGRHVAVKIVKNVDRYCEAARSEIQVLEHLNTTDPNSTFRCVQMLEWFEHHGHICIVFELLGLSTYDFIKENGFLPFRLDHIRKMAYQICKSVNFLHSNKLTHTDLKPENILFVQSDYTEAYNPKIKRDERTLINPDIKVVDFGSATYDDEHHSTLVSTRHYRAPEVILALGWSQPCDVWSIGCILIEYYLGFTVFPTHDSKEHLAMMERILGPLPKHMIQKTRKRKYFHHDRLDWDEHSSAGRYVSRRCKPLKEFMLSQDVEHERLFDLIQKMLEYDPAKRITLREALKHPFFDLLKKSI
Sequence of Fibroblast growth factor receptor 1 (Homo sapiens) (P11362 22-822 limits assumed): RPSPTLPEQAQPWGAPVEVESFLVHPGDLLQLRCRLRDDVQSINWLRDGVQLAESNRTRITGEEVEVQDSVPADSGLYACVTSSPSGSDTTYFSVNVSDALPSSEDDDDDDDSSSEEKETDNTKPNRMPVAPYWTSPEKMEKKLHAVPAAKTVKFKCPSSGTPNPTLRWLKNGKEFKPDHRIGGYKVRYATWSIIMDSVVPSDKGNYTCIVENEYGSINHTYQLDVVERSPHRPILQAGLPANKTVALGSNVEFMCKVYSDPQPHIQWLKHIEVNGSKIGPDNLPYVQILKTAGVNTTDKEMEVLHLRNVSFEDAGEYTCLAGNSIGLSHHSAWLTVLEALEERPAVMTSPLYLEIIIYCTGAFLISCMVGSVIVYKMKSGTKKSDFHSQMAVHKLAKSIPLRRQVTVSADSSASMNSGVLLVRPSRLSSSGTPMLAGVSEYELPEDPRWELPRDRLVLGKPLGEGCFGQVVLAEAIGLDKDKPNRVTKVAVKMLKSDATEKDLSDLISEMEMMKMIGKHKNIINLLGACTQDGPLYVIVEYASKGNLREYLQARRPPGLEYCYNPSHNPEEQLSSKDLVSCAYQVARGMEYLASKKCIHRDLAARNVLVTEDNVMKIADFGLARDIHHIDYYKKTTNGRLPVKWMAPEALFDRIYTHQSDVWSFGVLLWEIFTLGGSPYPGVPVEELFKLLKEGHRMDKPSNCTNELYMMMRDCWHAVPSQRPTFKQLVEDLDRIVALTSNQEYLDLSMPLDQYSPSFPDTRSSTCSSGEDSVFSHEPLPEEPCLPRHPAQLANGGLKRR
Sequence of AMP-activated protein kinase (AMPK) alpha-1/beta-1/gamma-1 (Homo sapiens) (P54619 whole entry): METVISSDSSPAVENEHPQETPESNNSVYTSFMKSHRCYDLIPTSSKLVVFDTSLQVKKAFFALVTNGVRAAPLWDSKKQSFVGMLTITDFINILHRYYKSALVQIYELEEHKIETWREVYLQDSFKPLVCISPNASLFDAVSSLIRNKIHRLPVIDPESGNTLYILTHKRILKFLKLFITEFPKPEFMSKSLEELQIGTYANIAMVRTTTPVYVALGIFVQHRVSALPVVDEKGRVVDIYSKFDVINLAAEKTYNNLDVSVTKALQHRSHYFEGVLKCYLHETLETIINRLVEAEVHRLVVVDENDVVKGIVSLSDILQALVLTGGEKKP
Sequence of AMP-activated protein kinase (AMPK) alpha-1/beta-1/gamma-1 (Homo sapiens) (Q13131 whole entry partner): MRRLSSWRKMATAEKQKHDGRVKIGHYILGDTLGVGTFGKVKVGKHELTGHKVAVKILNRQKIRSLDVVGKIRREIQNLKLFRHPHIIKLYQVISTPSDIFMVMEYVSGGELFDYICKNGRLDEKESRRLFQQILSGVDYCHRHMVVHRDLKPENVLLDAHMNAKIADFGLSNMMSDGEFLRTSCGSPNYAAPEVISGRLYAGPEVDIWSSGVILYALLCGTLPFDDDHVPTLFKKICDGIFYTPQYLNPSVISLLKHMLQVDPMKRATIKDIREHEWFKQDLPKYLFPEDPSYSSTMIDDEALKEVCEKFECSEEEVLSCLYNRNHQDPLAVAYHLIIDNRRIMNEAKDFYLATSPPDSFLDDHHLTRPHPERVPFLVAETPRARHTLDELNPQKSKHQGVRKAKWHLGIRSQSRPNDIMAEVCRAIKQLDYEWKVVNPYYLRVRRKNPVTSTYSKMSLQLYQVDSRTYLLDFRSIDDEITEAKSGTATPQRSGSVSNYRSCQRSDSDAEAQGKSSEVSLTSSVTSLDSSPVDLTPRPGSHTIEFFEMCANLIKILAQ
Sequence of AMP-activated protein kinase (AMPK) alpha-1/beta-1/gamma-1 (Homo sapiens) (Q9Y478 2-270 partner limits assumed): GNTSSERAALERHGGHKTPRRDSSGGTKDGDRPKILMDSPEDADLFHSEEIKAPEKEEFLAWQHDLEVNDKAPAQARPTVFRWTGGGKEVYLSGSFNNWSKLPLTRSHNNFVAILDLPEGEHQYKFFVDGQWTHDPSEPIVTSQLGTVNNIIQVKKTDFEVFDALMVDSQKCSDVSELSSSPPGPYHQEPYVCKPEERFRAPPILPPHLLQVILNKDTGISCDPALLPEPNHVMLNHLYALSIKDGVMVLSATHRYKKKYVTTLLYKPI
Sequence of Cyclin-dependent kinase 5/CDK5 activator 1 (Homo sapiens) (Q00535 whole entry): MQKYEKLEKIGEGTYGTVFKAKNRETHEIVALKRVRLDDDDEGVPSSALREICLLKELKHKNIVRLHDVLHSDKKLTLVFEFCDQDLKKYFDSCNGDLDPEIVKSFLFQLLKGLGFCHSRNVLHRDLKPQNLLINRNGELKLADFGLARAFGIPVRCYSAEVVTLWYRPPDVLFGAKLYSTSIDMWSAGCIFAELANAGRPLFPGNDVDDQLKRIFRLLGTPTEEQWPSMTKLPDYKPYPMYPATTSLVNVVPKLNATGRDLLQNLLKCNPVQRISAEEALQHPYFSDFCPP
Sequence of Cyclin-dependent kinase 5/CDK5 activator 1 (Homo sapiens) (Q15078 99-307 partner limits assumed): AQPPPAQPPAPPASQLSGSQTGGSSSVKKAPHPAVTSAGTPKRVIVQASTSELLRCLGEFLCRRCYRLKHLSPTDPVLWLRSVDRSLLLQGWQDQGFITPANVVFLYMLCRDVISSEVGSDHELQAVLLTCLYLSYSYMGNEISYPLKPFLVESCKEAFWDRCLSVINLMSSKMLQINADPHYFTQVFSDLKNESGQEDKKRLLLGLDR
Sequence of Ephrin type-B receptor 1 (Homo sapiens) (P54762 whole entry): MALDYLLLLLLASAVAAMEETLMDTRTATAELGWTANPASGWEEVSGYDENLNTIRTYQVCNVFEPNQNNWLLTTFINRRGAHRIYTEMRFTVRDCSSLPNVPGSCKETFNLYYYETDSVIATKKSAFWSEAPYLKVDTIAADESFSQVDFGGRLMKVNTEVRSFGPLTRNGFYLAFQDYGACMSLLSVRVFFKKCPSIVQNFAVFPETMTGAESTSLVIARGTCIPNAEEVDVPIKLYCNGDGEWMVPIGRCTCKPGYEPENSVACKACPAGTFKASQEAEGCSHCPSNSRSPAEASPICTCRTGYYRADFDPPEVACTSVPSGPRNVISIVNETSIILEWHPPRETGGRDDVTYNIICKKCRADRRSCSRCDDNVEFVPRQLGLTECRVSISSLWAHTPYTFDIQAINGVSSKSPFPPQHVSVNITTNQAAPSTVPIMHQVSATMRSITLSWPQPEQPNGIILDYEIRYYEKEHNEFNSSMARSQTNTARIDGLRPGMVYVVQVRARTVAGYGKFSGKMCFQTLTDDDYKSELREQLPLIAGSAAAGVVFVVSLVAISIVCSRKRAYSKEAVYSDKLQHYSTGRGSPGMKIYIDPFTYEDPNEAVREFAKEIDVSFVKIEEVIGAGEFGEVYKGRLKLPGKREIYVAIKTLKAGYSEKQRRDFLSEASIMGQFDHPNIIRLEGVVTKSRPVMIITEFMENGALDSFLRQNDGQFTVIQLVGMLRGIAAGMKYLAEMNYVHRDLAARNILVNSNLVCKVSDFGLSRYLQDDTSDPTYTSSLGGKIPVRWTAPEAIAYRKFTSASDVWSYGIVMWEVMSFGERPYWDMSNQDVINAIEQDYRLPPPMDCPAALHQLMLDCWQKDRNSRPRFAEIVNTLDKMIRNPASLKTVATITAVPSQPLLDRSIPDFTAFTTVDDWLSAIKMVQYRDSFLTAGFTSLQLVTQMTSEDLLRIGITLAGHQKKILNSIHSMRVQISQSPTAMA
Sequence of Mast/stem cell growth factor receptor Kit (Homo sapiens) (P10721 whole entry): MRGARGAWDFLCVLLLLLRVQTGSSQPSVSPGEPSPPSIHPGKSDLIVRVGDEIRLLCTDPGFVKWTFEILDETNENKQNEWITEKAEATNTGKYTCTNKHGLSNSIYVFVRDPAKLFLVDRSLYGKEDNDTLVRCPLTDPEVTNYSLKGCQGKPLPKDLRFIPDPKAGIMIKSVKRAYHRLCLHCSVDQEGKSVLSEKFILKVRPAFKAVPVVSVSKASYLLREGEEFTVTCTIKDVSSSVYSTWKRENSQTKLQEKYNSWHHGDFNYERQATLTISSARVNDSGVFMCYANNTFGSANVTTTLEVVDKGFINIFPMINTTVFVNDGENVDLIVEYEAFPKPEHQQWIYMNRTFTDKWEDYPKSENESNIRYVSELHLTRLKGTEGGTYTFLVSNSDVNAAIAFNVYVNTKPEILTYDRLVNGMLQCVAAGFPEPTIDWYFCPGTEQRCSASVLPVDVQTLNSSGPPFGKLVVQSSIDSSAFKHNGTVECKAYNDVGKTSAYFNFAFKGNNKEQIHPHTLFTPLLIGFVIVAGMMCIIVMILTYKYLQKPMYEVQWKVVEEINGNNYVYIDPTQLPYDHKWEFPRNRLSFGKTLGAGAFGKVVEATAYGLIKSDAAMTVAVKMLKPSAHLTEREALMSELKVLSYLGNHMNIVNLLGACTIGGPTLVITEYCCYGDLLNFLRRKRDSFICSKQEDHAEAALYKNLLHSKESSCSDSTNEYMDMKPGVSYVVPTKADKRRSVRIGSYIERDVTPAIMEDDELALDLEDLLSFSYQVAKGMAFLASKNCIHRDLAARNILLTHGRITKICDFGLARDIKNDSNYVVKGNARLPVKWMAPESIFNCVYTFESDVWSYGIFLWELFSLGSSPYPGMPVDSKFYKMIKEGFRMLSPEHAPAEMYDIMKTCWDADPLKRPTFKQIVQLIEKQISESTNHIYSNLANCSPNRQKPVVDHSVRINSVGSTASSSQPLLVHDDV

inhibition [5]: -2%
inhibition [6]: 0%
inhibition [7]: 16%
inhibition [8]: -1%
inhibition [9]: -1%
inhibition [10]: 4%
inhibition [11]: 9%
inhibition [12]: 4%
inhibition [13]: -9%
inhibition [14]: -4%
inhibition [15]: 37%
inhibition [16]: 3%
inhibition [17]: -7%
inhibition [18]: -2%
inhibition [19]: -9%
inhibition [20]: 47%
inhibition [21]: Active
inhibition [22]: Active
inhibition [23]: Active
remaining at 6 h, 5.44 µM [29]: 98.9%
inhibition [30]: Dose-Dependent Effect
IC50 [31]: 260 nM
Compound: CN1CCN(C(=O)C(C)(C)c2ccc(C(=O)Nc3cn4cc(-c5ccncc5)ccc4n3)cc2)CC1 [T3-CLK]
Activity [1]: 7.46%
Activity [2]: 4.32%
viability at 10 µM [3]: 87.3%
Activity [4]: 3.7%
Activity [24]: 1.6%
Activity [25]: 37.4%
Activity [26]: 20.7%
Activity [27]: 20.5%
Activity [28]: 20.4%
